Measured values collected from several papers.

O=c1[nH]cc(F)c(=O)[nH]1 — IC50 (HEp-2; cell growth or viability; WST-1; 48 h): 9.3 µM
COc1c(C)c(OS(=O)(=O)c2ccc3ccccc3c2)c(C)c(OS(=O)(=O)c2ccc3ccccc3c2)c1C(=O)/C=C/c1ccccc1 — IC50 (FaDu; cell growth or viability; SRB; 72 h): > 50 µM
CC(NCCc1ccc(O)cc1)C(O)c1ccc(O)cc1 (stereo not shown) — IC50 (THP-1; TNF-α release; inhibitor; 17 h; LPS-stimulated): 3.5 µM
Cc1[nH]c2ccccc2c1CCNCc1ccc(/C=C/C(=O)NO)cc1 — IC50 (C13; cell growth or viability; crystal violet): 0.0093 µM
COc1cc(Nc2nccc(-c3cnn4nc(OC)ccc34)n2)cc(C(F)(F)F)c1 — IC50 (NCI-H441; cell growth or viability; ATP luminescence): 0.57 µM
CN1C(=O)c2cc(C(N)=O)nc3c(N)c(Cl)c(N)c1c23 — IC50 (Calu-3; cell growth or viability): 17.6 µM
CCCn1cnc2ccc(/C=C/C(=O)NO)cc2c1=O — IC50 (SW-620; cell growth or viability; SRB; 48 h): 2.7 µM
CC(C)C(=O)SCCCCCCC(=O)Nc1nc(-c2ccccc2)cs1 — IC50 (FaDu; cell growth or viability; 72 h): 4.29 µM
CC(CCc1ccc(O)cc1)NCCc1ccc(O)c(O)c1 (stereo not shown) — IC50 (THP-1; TNF-α release; inhibitor; ELISA; 17 h; LPS-stimulated): 0.09 µM
CC(C)[C@H](N)C(=O)N1CCC[C@H]1B(O)O — IC50 (NOMO-1; cell growth or viability; ATP luminescence; 5 days): 0.031 µM
O=C(/C=C/c1ccc(O)c(O)c1)O[C@@H]1C[C@](O)(C(=O)O)C[C@@H](O)[C@H]1O — IC50 (HEp-2; cell growth or viability; WST-1; 48 h): 5.1 µM
Nc1nc(Nc2ccccc2)nc2c1ncn2[C@@H]1O[C@H](CO)[C@@H](O)[C@H]1O — IC50 (FaDu; cell growth or viability; 72 h): > 20 µM
COc1cccc2c1C(=O)c1c(O)c3c(c(O)c1C2=O)C[C@@](O)(C(=O)CO)C[C@@H]3O[C@H]1C[C@H](N)[C@H](O)[C@H](C)O1 — IC50 (SUM159; cell growth or viability; MTT; 48 h): 4 µM
N#Cc1cc([N+](=O)[O-])c2sc(C(N)=O)[n+]([O-])c2c1 — IC50 (THP-1; TNF-α release; inhibitor; ELISA; 17 h; LPS-stimulated): 1.95 µM
CCn1cnc2ccc(/C=C/C(=O)NO)cc2c1=O — IC50 (SW-620; cell growth or viability; SRB; 48 h): 6.69 µM
CC1(C)CC[C@]2(C)CC[C@]3(C)C(=CC[C@@H]4[C@@]5(C)CC[C@H](O)C(C)(C)[C@@H]5CC[C@]43C)[C@@H]2C1 — IC50 (HEp-2; cell growth or viability; WST-1; 48 h): 85.6 µM
CC(C)C[C@H](NC(=O)[C@H](Cc1ccccc1)NC(=O)c1cnccn1)B(O)O — IC50 (SJSA-1; cell growth or viability; ATP luminescence): 0.011 µM
Nc1ncnc2c1ncn2[C@@H]1O[C@H](CO)[C@@H](O)[C@@H]1O — IC50 (FaDu; cell growth or viability; 72 h): > 20 µM
CCCC1(C)C(C#N)(C#N)C1(C#N)C#N — IC50 (THP-1; TNF-α release; inhibitor; 17 h; LPS-stimulated): 1.15 µM
O=C(/C=C/c1ccc2ncn(Cc3ccccc3F)c(=O)c2c1)NO — IC50 (SW-620; cell growth or viability; SRB; 48 h): 1.12 µM
Clc1ccc(-c2nc3ccccc3[nH]2)cc1Cl — IC50 (MCF7; cell growth or viability; MTT; 48 h): 11.1 µM
CC[C@@]1(O)C(=O)OCc2c1cc1n(c2=O)Cc2cc3ccccc3nc2-1 — IC50 (P388; cell growth or viability; MTT; 96 h): 0.004 µM
N#Cc1ccc(COC[C@H]2O[C@@H](n3c(NCc4ccc(Cl)c(Cl)c4)nc4c(N)ncnc43)[C@H](O)[C@@H]2O)cc1 — IC50 (FaDu; cell growth or viability; 72 h): > 20 µM
CC(C)NCC(O)c1ccc(O)c(O)c1 (racemic) — IC50 (THP-1; TNF-α release; inhibitor; 17 h; LPS-stimulated): 0.016 µM
COc1cc(C2Oc3cc([C@H]4Oc5cc(O)cc(O)c5C(=O)[C@@H]4O)ccc3OC2CO)ccc1O (stereo partly shown) — IC50 (HepaRG; cell growth or viability; MTT; 24 h): 142 µM
O=[N+]([O-])c1cccc(-c2nc3ccccc3[nH]2)c1 — IC50 (MCF7; cell growth or viability; MTT; 48 h): 24.4 µM
O=C(/C=C/c1ccc2ncn(CC3CCCCC3)c(=O)c2c1)NO — IC50 (SW-620; cell growth or viability; SRB; 48 h): 1.16 µM
COc1ccc(C(=O)O[C@@H]2CN3Cc4c(cc5c(c4OC)OCO5)[C@@]24C=C[C@H](OC)C[C@@H]34)cc1OC — IC50 (SAOS-2; cell growth or viability; WST-1): 2.1 µM
CC(=O)O[C@H]1C(=O)[C@@]2(C)[C@H]([C@H](OC(=O)c3ccccc3)[C@]3(O)C[C@H](OC(=O)[C@H](O)[C@@H](NC(=O)c4ccccc4)c4ccccc4)C(C)=C1C3(C)C)[C@]1(OC(C)=O)CO[C@@H]1C[C@@H]2O — IC50 (MCF7; cell growth or viability; MTT): 2.35 µM
O=C(/C=C/c1ccc2c(=O)n(Cc3cccc(F)c3)cnc2c1)NO — IC50 (SW-620; cell growth or viability; SRB; 48 h): 1.67 µM
Nc1ccn([C@@H]2O[C@H](CO)[C@@H](O)C2(F)F)c(=O)n1 — IC50 (Panc02; cell growth or viability; CCK-8; 72 h): 0.0341 µM
CCCCc1ccc2[nH]c(NC(=O)OC)nc2c1 — IC50 (FaDu; cell growth or viability; 72 h): 0.153 µM
N[C@@H](CC(=O)N1CCN(C(c2ccc(F)cc2)c2ccc(F)cc2)CC1)C(=O)N1Cc2ccccc2C1 — IC50 (NOMO-1; cell growth or viability; ATP luminescence; 48 h): 4.7 µM
Cc1ccc2nc(-c3ccc(Cl)c(Cl)c3)[nH]c2c1 — IC50 (MCF7; cell growth or viability; MTT; 48 h): 50.8 µM
Nc1ncnc2c1ncn2[C@@H]1O[C@H](CO)[C@@H](O)[C@H]1O — IC50 (HEp-2; cell growth or viability; WST-1; 48 h): 49.1 µM
COc1ccc(-c2nc3ccc(C)cc3[nH]2)cc1O — IC50 (MCF7; cell growth or viability; MTT; 48 h): 23.7 µM
O=C1Nc2ccc(Cl)cc2[C@@](C#CC2CC2)(C(F)(F)F)O1 — IC50 (FaDu; cell growth or viability; 72 h): > 20 µM
COc1ccc(-c2nc3ccc(C)cc3[nH]2)cc1OC — IC50 (MCF7; cell growth or viability; MTT; 48 h): > 100 µM
Nc1c2c(nc3ccccc13)CCCC2O (stereo not shown) — IC50 (FaDu; cell growth or viability; 72 h): > 20 µM
CC(C)/N=C1\c2cc(C(N)=O)nc3c(N)c(Cl)c(N)c(c23)N1C — IC50 (Calu-3; cell growth or viability): 0.77 µM
COc1cccc(C(=O)O[C@@H]2CN3Cc4c(cc5c(c4OC)OCO5)[C@@]24C=C[C@H](OC)C[C@@H]34)c1 — IC50 (SAOS-2; cell growth or viability; WST-1): 6.9 µM
COc1ccc(CCN(C)CCc2ccc(OC)c(OC)c2)cc1OC — IC50 (FaDu; cell growth or viability; 72 h): > 20 µM
Clc1ccc(Cn2c(-c3ccc(Cl)cc3)nc3ccccc32)cc1 — IC50 (MCF7; cell growth or viability; MTT): 8.56 µM
